In paper PMC3241894 (ACS chemical biology, 2011):

Legend:
Hsp70 = Hsp70 up-regulation in compound-treated cells; format: cell-based; conditions: HCT-116 cells, 24 hours
In short: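 HCT-116 cells exposed for 24 h to test compound (0–25 µM), or to 17-AAG (0–200 nM) as reference Hsp90 inhibitor. Cells were then harvested and lysed, and lysates probed for Hsp70 by Western blot with GAPDH as loading control. Experiments were repeated three times, reported as mean ± SEM, and compared by unpaired t-test.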

[1] = test system: FKBP52 and Hsp90 binding interaction; experiment: pure protein binding assay FKBP52 and Hsp90; set-up: species or system human; conditions: 100 nM Hsp90, 50 nM GST-FKBP52, 0–10 µM compound
[2] = test system: FKBP38 and Hsp90 binding interaction; experiment: pure protein binding assay FKBP38 and Hsp90; set-up: species or system human; conditions: 100 nM Hsp90, 50 nM GST-FKBP38, 0–10 µM compound
HeLa cells = experiment: Hsp90 over-expression experiments, cell survival; format: cell-based; conditions: pCMV-Hsp90 vs pCMV control, compound 1 50 µM, 2 5 µM, 17-AAG 100 nM
In short: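 HeLa cells (~30% confluent) were co-transfected by PolyFect with HSP90α and HSP90β plasmids (0.5 µg each) or empty pCMV (1 µg). Hsp90 overexpression was checked by Western blot. After 24 h, cells received DMSO (control), test compound (50 or 5 µM) or 17-AAG (100 nM), and survival was read by CCK-8. Three repeats, mean ± SEM.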

## C=CCNC1=C2C[C@@H](C)C[C@H](OC)[C@H](O)[C@@H](C)/C=C(\C)[C@H](OC(N)=O)[C@@H](OC)/C=C\C=C(/C)C(=O)NC(=CC1=O)C2=O [17-AAG, 17-(allylamino)-17-demethoxygeldanamycin]
Hsp70
  Hsp70 up-regulation over control: 100%
[1]
  inhibition of binding between Hsp90 and FKBP52: do not affect
[2]
  inhibition of binding between Hsp90 and FKBP38: do not affect
HeLa cells
  cytotoxic effect on Hsp90 over-expressing cells relative to control cells: also true
